# Source: ChEMBL document CHEMBL1146085, “Nanomolar inhibitors of the peptidyl prolyl cis/trans isomerase Pin1 from combinatorial peptide libraries” (J Med Chem, 2006)
# pIC50, pKi: −log10 of the molar value. Where a SMILES comes first, the peptide text is derived from it. [ ]: non-standard residue; d: D form. The star is where a group is joined. dalloThr(PO3H2) = C[C@@H](OP(=O)(O)O)[C@@H](N)C(=O)O; alloThr(PO3H2) = C[C@H](OP(=O)(O)O)[C@H](N)C(=O)O; Biotin = O=C1N[C@H]2[C@H](CS[C@H]2CCCCC(=O)*)N1; Phe(4-tBu) = CC(C)(C)c1ccc(C[C@H](N)C(=O)O)cc1; Bip = N[C@@H](Cc1ccc(-c2ccccc2)cc1)C(=O)O; pT = C[C@@H](OP(=O)(O)O)[C@H](N)C(=O)O; 2Nal = N[C@@H](Cc1ccc2ccccc2c1)C(=O)O; Bta = N[C@@H](Cc1csc2ccccc12)C(=O)O; Tic = O=C(O)[C@@H]1Cc2ccccc2CN1; 2Thi = N[C@@H](Cc1cccs1)C(=O)O; Cha = N[C@@H](CC1CCCCC1)C(=O)O; Tle = CC(C)(C)[C@H](N)C(=O)O; Pip = O=C(O)[C@@H]1CCCCN1; NMeA = CN[C@@H](C)C(=O)O
# Experiments:
# [1] = target: T1, Peptidyl-prolyl cis-trans isomerase NIMA-interacting 1 (Homo sapiens, UniProt Q13526); assay: Inhibition of human Pin1 PPIase Activity by protease free PPIase assay
# In short: (§1)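 Protease-free PPIase assay using Abz-Ala-Glu-Pro-Phe-NH-Np as substrate in 35 mM HEPES, pH 7.8, at 10 °C. Ki derived from concentration-dependent measurement of remaining Pin1 activity.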
# HeLa [2] = assay: Stability in HeLa cells after 5 hrs incubation; type: ADME, cell-based; details: human
# In short: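 Peptide incubated 5 h in whole HeLa cell lysate without phosphatase or protease inhibitors. Biotin-conjugated species pulled down on streptavidin Sepharose and analysed by mass spectrometry. Separately, 5 µM peptide analysed by capillary electrophoresis in 50 mM sodium phosphate, pH 7.0, detected at 220 nm, against a reference sample in buffer alone.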
# [3] = Inhibition of PP1 at 500 uM
# [4] = target: Peptidyl-prolyl cis-trans isomerase FKBP1A (Homo sapiens) (UniProt P62942); assay: Inhibition of FKBP12 at 500 uM
# Chain of Peptidyl-prolyl cis-trans isomerase FKBP1A (Homo sapiens) (P62942 whole entry): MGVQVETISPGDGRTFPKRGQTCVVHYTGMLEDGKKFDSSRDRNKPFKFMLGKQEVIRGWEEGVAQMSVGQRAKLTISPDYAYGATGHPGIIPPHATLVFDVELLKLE
# HeLa [5] = assay: Cell cycle arrest in HeLa cells by accumulation at G2/M phase; type: functional, cell-based; details: Homo sapiens
# In short: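 HeLa cells loaded with inhibitor or its nonphosphorylated derivative by electroporation at varying concentrations, then cultured 3 days at 37 °C. DNA content measured by flow cytometry to give cell cycle phase fractions. Intracellular inhibitor level measured after cell lysis and centrifugation by reverse-phase HPLC of the supernatant against a standard curve.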
# [6] = target: Serine/threonine protein phosphatase PP2B-alpha catalytic subunit (Homo sapiens) (UniProt P16298); assay: Inhibition of PP2B at 500 uM
# [7] = target: Peptidyl-prolyl cis-trans isomerase NIMA-interacting 4 (Homo sapiens) (UniProt Q9Y237); assay: Inhibition of Par14 at 500 uM
# Chain of Peptidyl-prolyl cis-trans isomerase NIMA-interacting 4 (Homo sapiens) (Q9Y237 whole entry): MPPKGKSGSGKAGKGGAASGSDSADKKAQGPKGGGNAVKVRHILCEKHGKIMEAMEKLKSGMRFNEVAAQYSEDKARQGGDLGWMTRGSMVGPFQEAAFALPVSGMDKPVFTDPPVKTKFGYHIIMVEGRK
# [8] = target: cAMP-dependent protein kinase (PKA) (Homo sapiens) (UniProt P22694+P17612+P22612); assay: Inhibition of PKA at 500 uM; type: protein assay
# [9] = Inhibition of PP2A at 500 uM
# [10] = target: Peptidyl-prolyl cis-trans isomerase A (Homo sapiens) (UniProt P62937); assay: Inhibition of Cyp18 at 500 uM
# Chain of Peptidyl-prolyl cis-trans isomerase A (Homo sapiens) (P62937 whole entry, looked up): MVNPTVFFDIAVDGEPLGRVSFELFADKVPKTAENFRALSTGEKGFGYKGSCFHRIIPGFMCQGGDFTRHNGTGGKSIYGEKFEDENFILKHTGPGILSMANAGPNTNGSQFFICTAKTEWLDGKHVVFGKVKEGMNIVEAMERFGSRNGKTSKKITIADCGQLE
# [11] = target: Mitogen-activated protein kinase 1 (Homo sapiens) (UniProt P28482); assay: Inhibition of ERK2 at 500 uM
# Chain of Mitogen-activated protein kinase 1 (Homo sapiens) (P28482 whole entry): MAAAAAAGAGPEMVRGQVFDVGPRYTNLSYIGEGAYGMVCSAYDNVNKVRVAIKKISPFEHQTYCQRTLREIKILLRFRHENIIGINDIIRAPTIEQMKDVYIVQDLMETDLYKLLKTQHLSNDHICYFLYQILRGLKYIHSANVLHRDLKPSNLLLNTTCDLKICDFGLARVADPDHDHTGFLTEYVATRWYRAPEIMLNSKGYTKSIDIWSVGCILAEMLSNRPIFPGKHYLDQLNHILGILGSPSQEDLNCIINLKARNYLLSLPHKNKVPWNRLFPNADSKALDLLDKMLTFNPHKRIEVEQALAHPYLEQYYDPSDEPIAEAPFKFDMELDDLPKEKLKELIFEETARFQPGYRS
# [12] = target: Protein kinase C (PKC) (Homo sapiens) (UniProt O94806+P41743+P17252+P05129+Q05655+P05771+Q05513+Q02156+P24723+Q15139+Q04759); assay: Inhibition of PKC at 500 uM; type: protein assay
# [13] = tested on: Peptidyl-prolyl cis-trans isomerase NIMA-interacting 1 (Homo sapiens), Q13526 [S154F]; assay: Residual PPIase activity of human GST-Pin1 S154F
# [14] = target: T1, Peptidyl-prolyl cis-trans isomerase NIMA-interacting 1; assay: Residual PPIase activity of human GST-Pin1 69A
# [15] = tested on: Peptidyl-prolyl cis-trans isomerase NIMA-interacting 1 (Homo sapiens), Q13526 [K63A]; assay: Residual PPIase activity of human GST-Pin1 K63A
# [16] = target: T1, Peptidyl-prolyl cis-trans isomerase NIMA-interacting 1; assay: Residual PPIase activity of human GST-Pin1
# [17] = tested on: Peptidyl-prolyl cis-trans isomerase NIMA-interacting 1 (Homo sapiens), Q13526 [C113A]; assay: Residual PPIase activity of human GST-Pin1 C113A
# [18] = tested on: Peptidyl-prolyl cis-trans isomerase NIMA-interacting 1 (Homo sapiens), Q13526 [S67E]; assay: Residual PPIase activity of human GST-Pin1 S67E
# [19] = target: T1, Peptidyl-prolyl cis-trans isomerase NIMA-interacting 1; assay: Residual PPIase activity of human GST-Pin1 R68
# [20] = tested on: Peptidyl-prolyl cis-trans isomerase NIMA-interacting 1 (Homo sapiens), Q13526 [S16E]; assay: Residual PPIase activity of human GST-Pin1 S16E by protease free PPIase assay; in short: as §1
# [21] = tested on: Peptidyl-prolyl cis-trans isomerase NIMA-interacting 1 (Homo sapiens), Q13526 [H59A]; assay: Residual PPIase activity of human GST-Pin1 H59A
smiles,measurement,setting,value
CC(=O)N[C@@H](Cc1csc2ccccc12)C(=O)N[C@H](C(=O)N1CCCC[C@@H]1C(=O)N[C@@H](Cc1ccc2ccccc2c1)C(=O)N[C@@H](CCC(N)=O)C(N)=O)[C@@H](C)OP(=O)(O)O,pKi,[1],6.59
CC(=O)N[C@@H](Cc1ccccc1)C(=O)N[C@H](C(=O)N1CCCC[C@@H]1C(=O)N[C@@H](Cc1ccc2ccccc2c1)C(=O)N[C@@H](CCC(N)=O)C(N)=O)[C@H](C)OP(=O)(O)O,pKi,[1],6.26
CC(=O)N[C@@H](Cc1ccccc1)C(=O)N[C@@H](C(=O)N1CCCC[C@H]1C(=O)N[C@@H](Cc1ccc2ccccc2c1)C(=O)N[C@@H](CCC(N)=O)C(N)=O)[C@H](C)OP(=O)(O)O,Activity,HeLa [2],Stable
CC(=O)N[C@@H](Cc1ccccc1)C(=O)N[C@@H](C(=O)N1CCCC[C@@H]1C(=O)N[C@@H](Cc1ccc2ccccc2c1)C(=O)N[C@@H](CCC(N)=O)C(N)=O)[C@H](C)OP(=O)(O)O,inhibition,[3],< 10%
same,inhibition,[4],< 10%
same,Activity,HeLa [5],Dose-dependent effect
same,inhibition,[6],< 10%
same,inhibition,[7],< 10%
same,inhibition,[8],< 10%
same,inhibition,[9],< 10%
same,inhibition,[10],< 10%
same,inhibition,[11],< 10%
same,inhibition,[12],< 10%
CC(=O)N[C@@H](CCCCNC(=O)CCCC[C@@H]1SC[C@@H]2NC(=O)N[C@@H]21)C(=O)N[C@@H](C)C(=O)N[C@@H](C)C(=O)N[C@@H](Cc1ccccc1)C(=O)N[C@H](C(=O)N(C)[C@@H](C)C(=O)N[C@@H](Cc1csc2ccccc12)C(=O)N[C@@H](CCC(N)=O)C(N)=O)[C@H](C)OP(=O)(O)O (Ac-K(Biotin)AAF[alloThr(PO3H2)][NMeA][Bta]Q-NH2),pIC50,[1],4.70
CC(=O)N[C@@H](CCCCNC(=O)CCCC[C@@H]1SC[C@@H]2NC(=O)N[C@@H]21)C(=O)N[C@@H](C)C(=O)N[C@@H](C)C(=O)N[C@@H](Cc1ccc2ccccc2c1)C(=O)N[C@H](C(=O)N1CCC[C@H]1C(=O)N[C@@H](CC1CCCCC1)C(=O)N[C@@H](CCC(N)=O)C(N)=O)[C@H](C)OP(=O)(O)O (Ac-K(Biotin)AA[2Nal][alloThr(PO3H2)]P[Cha]Q-NH2),pIC50,[1],< 4.30
CC(=O)N[C@@H](CCCCNC(=O)CCCC[C@@H]1SC[C@@H]2NC(=O)N[C@@H]21)C(=O)N[C@@H](C)C(=O)N[C@@H](C)C(=O)N[C@@H](Cc1ccc2ccccc2c1)C(=O)N[C@H](C(=O)N1CCC[C@H]1C(=O)N[C@H](C(=O)N[C@@H](CCC(N)=O)C(N)=O)C(C)(C)C)[C@H](C)OP(=O)(O)O (Ac-K(Biotin)AA[2Nal][alloThr(PO3H2)]P[Tle]Q-NH2),pIC50,[1],< 4.30
CC(=O)N[C@@H](CCCCNC(=O)CCCC[C@@H]1SC[C@@H]2NC(=O)N[C@@H]21)C(=O)N[C@@H](C)C(=O)N[C@@H](C)C(=O)N[C@@H](Cc1cccs1)C(=O)N[C@H](C(=O)N(C)[C@@H](C)C(=O)N[C@@H](Cc1ccc2ccccc2c1)C(=O)N[C@@H](CCC(N)=O)C(N)=O)[C@H](C)OP(=O)(O)O (Ac-K(Biotin)AA[2Thi][alloThr(PO3H2)][NMeA][2Nal]Q-NH2),pIC50,[1],4.82
CC(=O)N[C@@H](CCCCNC(=O)CCCC[C@@H]1SC[C@@H]2NC(=O)N[C@@H]21)C(=O)N[C@@H](C)C(=O)N[C@@H](C)C(=O)N[C@@H](Cc1ccc(-c2ccccc2)cc1)C(=O)N[C@H](C(=O)N1CCC[C@H]1C(=O)N[C@@H](Cc1ccc2ccccc2c1)C(=O)N[C@@H](CCC(N)=O)C(N)=O)[C@H](C)OP(=O)(O)O (Ac-K(Biotin)AA[Bip][alloThr(PO3H2)]P[2Nal]Q-NH2),pIC50,[1],4.74
same,pKi,[1],8.32
CC(=O)N[C@@H](CCCCNC(=O)CCCC[C@@H]1SC[C@@H]2NC(=O)N[C@@H]21)C(=O)N[C@@H](C)C(=O)N[C@@H](C)C(=O)N[C@@H](Cc1ccc(-c2ccccc2)cc1)C(=O)N[C@H](C(=O)N1CCC[C@H]1C(=O)N[C@@H](Cc1csc2ccccc12)C(=O)N[C@@H](CCC(N)=O)C(N)=O)[C@H](C)OP(=O)(O)O (Ac-K(Biotin)AA[Bip][alloThr(PO3H2)]P[Bta]Q-NH2),pIC50,[1],4.82
CC(=O)N[C@@H](CCCCNC(=O)CCCC[C@@H]1SC[C@@H]2NC(=O)N[C@@H]21)C(=O)N[C@@H](C)C(=O)N[C@@H](C)C(=O)N[C@@H](Cc1csc2ccccc12)C(=O)N[C@H](C(=O)N1CCC[C@H]1C(=O)N[C@@H](Cc1ccc2ccccc2c1)C(=O)N[C@@H](CCC(N)=O)C(N)=O)[C@H](C)OP(=O)(O)O (Ac-K(Biotin)AA[Bta][alloThr(PO3H2)]P[2Nal]Q-NH2),pIC50,[1],4.70
CC(=O)N[C@@H](CCCCNC(=O)CCCC[C@@H]1SC[C@@H]2NC(=O)N[C@@H]21)C(=O)N[C@@H](C)C(=O)N[C@@H](C)C(=O)N[C@@H](Cc1csc2ccccc12)C(=O)N[C@H](C(=O)N1CCCC[C@H]1C(=O)N[C@@H](Cc1ccc2ccccc2c1)C(=O)N[C@@H](CCC(N)=O)C(N)=O)[C@H](C)OP(=O)(O)O (Ac-K(Biotin)AA[Bta][alloThr(PO3H2)][Pip][2Nal]Q-NH2),Activity,[13],35%
same,Activity,[14],0.4%
same,Activity,[15],0.2%
same,Activity,[16],100%
same,Activity,[17],6%
same,Activity,[18],0.3%
same,Activity,[19],0.4%
same,Activity,[20],100%
same,pIC50,[1],6.68
same,pKi,[1],6.74
same,Activity,[21],5.7%
CC(=O)N[C@@H](CCCCNC(=O)CCCC[C@@H]1SC[C@@H]2NC(=O)N[C@@H]21)C(=O)N[C@@H](C)C(=O)N[C@@H](C)C(=O)N[C@@H](Cc1csc2ccccc12)C(=O)N[C@@H](C(=O)N1CCCC[C@H]1C(=O)N[C@@H](Cc1ccc2ccccc2c1)C(=O)N[C@@H](CCC(N)=O)C(N)=O)[C@@H](C)OP(=O)(O)O (Ac-K(Biotin)AA[Bta][dalloThr(PO3H2)][Pip][2Nal]Q-NH2),inhibition,[3],< 10%
same,inhibition,[4],< 10%
same,inhibition,[6],< 10%
same,inhibition,[7],< 10%
same,inhibition,[8],< 10%
same,pKi,[1],8.92
same,inhibition,[9],< 10%
same,inhibition,[10],< 10%
same,inhibition,[11],< 10%
same,inhibition,[12],< 10%
CC(=O)N[C@@H](CCCCNC(=O)CCCC[C@@H]1SC[C@@H]2NC(=O)N[C@@H]21)C(=O)N[C@@H](C)C(=O)N[C@@H](C)C(=O)N[C@@H](Cc1csc2ccccc12)C(=O)N[C@H](C(=O)N1CCC[C@H]1C(=O)N[C@@H](CC1CCCCC1)C(=O)N[C@@H](CCC(N)=O)C(N)=O)[C@@H](C)OP(=O)(O)O (Ac-K(Biotin)AA[Bta][pT]P[Cha]Q-NH2),pIC50,[1],< 4.30
CC(=O)N[C@@H](CCCCNC(=O)CCCC[C@@H]1SC[C@@H]2NC(=O)N[C@@H]21)C(=O)N[C@@H](C)C(=O)N[C@@H](C)C(=O)N[C@@H](CC1CCCCC1)C(=O)N[C@H](C(=O)N(C)[C@@H](C)C(=O)N[C@@H](Cc1ccc2ccccc2c1)C(=O)N[C@@H](CCC(N)=O)C(N)=O)[C@H](C)OP(=O)(O)O (Ac-K(Biotin)AA[Cha][alloThr(PO3H2)][NMeA][2Nal]Q-NH2),pIC50,[1],5.15
CC(=O)N[C@@H](CCCCNC(=O)CCCC[C@@H]1SC[C@@H]2NC(=O)N[C@@H]21)C(=O)N[C@@H](C)C(=O)N[C@@H](C)C(=O)N[C@@H](CC1CCCCC1)C(=O)N[C@H](C(=O)N1Cc2ccccc2C[C@H]1C(=O)N[C@@H](Cc1ccc2ccccc2c1)C(=O)N[C@@H](CCC(N)=O)C(N)=O)[C@H](C)OP(=O)(O)O (Ac-K(Biotin)AA[Cha][alloThr(PO3H2)][Tic][2Nal]Q-NH2),pIC50,[1],4.60
CC(=O)N[C@@H](CCCCNC(=O)CCCC[C@@H]1SC[C@@H]2NC(=O)N[C@@H]21)C(=O)N[C@@H](C)C(=O)N[C@@H](C)C(=O)N[C@@H](Cc1ccc(C(C)(C)C)cc1)C(=O)N[C@H](C(=O)N1Cc2ccccc2C[C@H]1C(=O)N[C@@H](Cc1csc2ccccc12)C(=O)N[C@@H](CCC(N)=O)C(N)=O)[C@H](C)OP(=O)(O)O (Ac-K(Biotin)AA[Phe(4-tBu)][alloThr(PO3H2)][Tic][Bta]Q-NH2),pIC50,[1],5.10
